From ChEMBL document CHEMBL1138485, “Discovery of inducible nitric oxide synthase (iNOS) inhibitor development candidate KD7332, part 1: Identification of a novel, potent, and selective series of quinolinone iNOS dimerization inhibitors that are orally active in rodent pain models” (J Med Chem, 2009)
pEC50: −log10 of the molar value.

Assays:
[1] = molecular target: T1, Nitric oxide synthase, inducible (Homo sapiens, UniProt P35228); assay: Inhibition of human iNOS expressed in HEK293 cells assessed as NO production at 100 uM by transient transfection assay; type: cell-based
[2] = molecular target: T1, Nitric oxide synthase, inducible; assay: Inhibition of human iNOS expressed in HEK293 cells assessed as NO production by transient transfection assay; type: cell-based
How it was run: (§1)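 HEK293 cells grown to ~70% confluence in DMEM/10% FBS with pen/strep. Cells transiently transfected with 10 µg human or murine iNOS plasmid (Fugene 6), 4 h at 37 °C, 10% CO2. Trypsinized, plated at 5 × 10⁵ cells/mL and dosed at once; 1400W 100 µM final as positive control. After 18 h, NO read as DAN fluorescence (10 µg/mL, 20 min RT, then NaOH). EC50 from 3 runs, 10-point curves, n = 8/point.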

[3] = molecular target: T2, Nitric oxide synthase 3 (Homo sapiens, UniProt P29474); assay: Inhibition of human eNOS expressed in HEK293 cells assessed as NO production by transient transfection assay; type: cell-based
T2 sequence (P29474 whole entry): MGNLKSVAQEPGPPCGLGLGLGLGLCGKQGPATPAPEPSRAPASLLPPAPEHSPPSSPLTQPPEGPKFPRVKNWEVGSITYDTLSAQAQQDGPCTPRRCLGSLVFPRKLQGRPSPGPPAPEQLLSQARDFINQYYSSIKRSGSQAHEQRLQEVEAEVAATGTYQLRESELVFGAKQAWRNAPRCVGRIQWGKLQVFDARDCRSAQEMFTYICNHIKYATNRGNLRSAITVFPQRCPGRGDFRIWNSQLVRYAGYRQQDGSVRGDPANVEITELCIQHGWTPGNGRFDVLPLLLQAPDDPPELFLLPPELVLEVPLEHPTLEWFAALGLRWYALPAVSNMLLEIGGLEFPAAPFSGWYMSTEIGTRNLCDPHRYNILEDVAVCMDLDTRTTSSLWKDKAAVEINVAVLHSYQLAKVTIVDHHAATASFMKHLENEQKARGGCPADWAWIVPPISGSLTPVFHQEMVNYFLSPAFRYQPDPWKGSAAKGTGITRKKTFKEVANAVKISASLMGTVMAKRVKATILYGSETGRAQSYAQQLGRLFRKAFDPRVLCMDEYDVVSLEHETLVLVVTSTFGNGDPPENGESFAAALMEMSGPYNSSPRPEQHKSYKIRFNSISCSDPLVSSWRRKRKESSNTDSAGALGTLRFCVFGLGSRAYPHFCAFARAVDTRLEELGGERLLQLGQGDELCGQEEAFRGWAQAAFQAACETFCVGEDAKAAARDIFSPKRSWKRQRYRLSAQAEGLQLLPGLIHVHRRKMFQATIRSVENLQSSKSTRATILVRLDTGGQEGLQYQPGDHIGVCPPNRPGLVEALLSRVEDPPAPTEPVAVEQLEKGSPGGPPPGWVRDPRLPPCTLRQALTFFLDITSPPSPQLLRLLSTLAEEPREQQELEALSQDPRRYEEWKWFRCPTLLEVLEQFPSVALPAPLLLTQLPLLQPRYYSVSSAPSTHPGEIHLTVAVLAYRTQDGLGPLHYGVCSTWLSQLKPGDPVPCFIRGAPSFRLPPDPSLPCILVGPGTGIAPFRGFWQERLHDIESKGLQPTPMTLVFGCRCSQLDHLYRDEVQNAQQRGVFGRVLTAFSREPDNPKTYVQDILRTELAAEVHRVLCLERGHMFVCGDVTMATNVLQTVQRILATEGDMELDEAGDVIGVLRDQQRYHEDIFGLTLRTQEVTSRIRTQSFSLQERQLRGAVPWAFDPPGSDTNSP
How it was run: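 HEK293 cells grown to ~70% confluence in DMEM/10% FBS with pen/strep, transfected with 15 µg human eNOS plasmid plus Fugene 6 (3:1 µL:µg), 4 h at 37 °C, 10% CO2. Cells replated at 5 × 10⁵/mL, compound added at once, 24 h incubation, then A23187 (83 nM final). After 18 h, NO read by DAN fluorescence.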

[4] = test system: Mus musculus; assay: Reduction of plasma nitrate level in LPS-challenged BALB/c mouse at 30 mg/kg, po; type: functional; design: scale not given: the % may be the effect or the level left
How it was run: (§2)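 Male Balb/c mice were dosed by oral gavage (90% PEG/5% Tween 80/5% PVP + 90% CMC (0.5% w/v)) at t = 0 h, 30 mg/kg for single-dose lines. LPS 10 mg/kg ip in 0.9% NaCl followed immediately. At 6 h, EDTA plasma was taken for nitrate and drug levels. Nitrate reduction is relative to vehicle; ED50 came from full oral dose-response.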

[5] = molecular target: T3, Nitric oxide synthase, inducible (Mus musculus, UniProt P29477); assay: Inhibition of mouse iNOS expressed in HEK293 cells assessed as NO production in by transient transfection assay; type: cell-based; how it was run: as §1
T3 sequence (P29477 whole entry): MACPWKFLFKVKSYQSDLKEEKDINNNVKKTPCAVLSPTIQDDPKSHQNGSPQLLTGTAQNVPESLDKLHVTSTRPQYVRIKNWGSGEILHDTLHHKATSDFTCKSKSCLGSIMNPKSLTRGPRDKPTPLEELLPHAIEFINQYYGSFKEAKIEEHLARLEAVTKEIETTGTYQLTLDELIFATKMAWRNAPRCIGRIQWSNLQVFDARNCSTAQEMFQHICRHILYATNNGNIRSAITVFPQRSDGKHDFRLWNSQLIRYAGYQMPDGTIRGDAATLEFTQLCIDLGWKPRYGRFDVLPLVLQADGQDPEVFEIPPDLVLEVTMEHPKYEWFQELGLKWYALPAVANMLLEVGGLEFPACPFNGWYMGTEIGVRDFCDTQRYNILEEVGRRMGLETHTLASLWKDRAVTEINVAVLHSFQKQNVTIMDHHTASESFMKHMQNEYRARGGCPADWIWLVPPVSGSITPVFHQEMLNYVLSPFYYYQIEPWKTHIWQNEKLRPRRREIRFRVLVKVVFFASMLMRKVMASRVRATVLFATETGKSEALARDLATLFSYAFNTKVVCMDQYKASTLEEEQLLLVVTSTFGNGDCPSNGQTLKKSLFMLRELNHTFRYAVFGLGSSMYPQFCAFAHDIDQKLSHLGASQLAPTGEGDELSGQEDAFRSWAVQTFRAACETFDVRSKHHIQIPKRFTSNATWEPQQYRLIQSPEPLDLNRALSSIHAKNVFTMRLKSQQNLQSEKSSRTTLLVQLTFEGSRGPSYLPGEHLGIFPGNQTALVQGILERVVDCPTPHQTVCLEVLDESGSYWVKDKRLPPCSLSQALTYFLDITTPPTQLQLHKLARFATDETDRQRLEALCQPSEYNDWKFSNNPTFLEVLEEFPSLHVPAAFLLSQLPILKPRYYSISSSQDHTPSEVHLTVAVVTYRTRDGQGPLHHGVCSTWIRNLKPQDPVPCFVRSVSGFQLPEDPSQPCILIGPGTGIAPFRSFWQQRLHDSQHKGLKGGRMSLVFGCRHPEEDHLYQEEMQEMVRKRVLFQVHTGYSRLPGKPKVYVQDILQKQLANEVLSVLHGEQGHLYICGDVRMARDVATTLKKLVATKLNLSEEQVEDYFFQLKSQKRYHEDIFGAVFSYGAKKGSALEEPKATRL

[6] = molecular target: Nitric oxide synthase 1 (Homo sapiens, UniProt P29475); assay: Inhibition of human nNOS expressed in HEK293 cells assessed as NO production by transient transfection assay; type: cell-based
[7] = Drug level in LPS-challenged BALB/c mouse plasma at 30 mg/kg, po after 6 hrs; type: ADME, organism-based; design: dose 30 mg/kg, route oral; how it was run: as §2

T1 sequence (P35228 whole entry): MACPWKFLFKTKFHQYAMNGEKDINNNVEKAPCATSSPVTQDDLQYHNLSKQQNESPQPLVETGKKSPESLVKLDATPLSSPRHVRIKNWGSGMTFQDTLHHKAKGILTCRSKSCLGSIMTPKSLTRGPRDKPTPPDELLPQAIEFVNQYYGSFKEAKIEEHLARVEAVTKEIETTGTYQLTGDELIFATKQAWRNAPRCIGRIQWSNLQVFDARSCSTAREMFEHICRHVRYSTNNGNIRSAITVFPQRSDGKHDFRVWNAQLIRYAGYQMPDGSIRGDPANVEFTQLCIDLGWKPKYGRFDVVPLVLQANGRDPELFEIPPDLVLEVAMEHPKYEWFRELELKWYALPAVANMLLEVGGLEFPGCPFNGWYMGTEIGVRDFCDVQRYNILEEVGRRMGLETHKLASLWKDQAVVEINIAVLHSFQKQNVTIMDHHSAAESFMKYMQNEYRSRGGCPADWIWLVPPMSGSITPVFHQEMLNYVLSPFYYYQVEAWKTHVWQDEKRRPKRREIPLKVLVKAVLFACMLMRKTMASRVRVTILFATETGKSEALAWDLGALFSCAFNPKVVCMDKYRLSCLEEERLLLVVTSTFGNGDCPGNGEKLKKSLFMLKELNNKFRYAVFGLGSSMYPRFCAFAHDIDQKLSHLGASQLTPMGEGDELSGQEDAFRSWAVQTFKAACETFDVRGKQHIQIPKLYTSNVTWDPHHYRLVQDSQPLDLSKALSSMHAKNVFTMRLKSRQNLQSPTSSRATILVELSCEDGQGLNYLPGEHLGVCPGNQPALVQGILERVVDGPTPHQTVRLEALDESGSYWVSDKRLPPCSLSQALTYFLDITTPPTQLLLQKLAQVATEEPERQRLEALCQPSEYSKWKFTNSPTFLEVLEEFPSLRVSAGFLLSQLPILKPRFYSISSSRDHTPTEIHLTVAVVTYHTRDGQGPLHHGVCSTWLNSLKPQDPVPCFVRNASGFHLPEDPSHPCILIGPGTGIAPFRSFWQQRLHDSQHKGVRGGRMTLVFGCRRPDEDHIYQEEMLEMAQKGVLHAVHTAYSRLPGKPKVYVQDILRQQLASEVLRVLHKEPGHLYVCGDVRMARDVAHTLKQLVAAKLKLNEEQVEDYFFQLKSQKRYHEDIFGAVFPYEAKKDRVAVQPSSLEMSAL
Nitric oxide synthase 1, sequence (P29475 whole entry): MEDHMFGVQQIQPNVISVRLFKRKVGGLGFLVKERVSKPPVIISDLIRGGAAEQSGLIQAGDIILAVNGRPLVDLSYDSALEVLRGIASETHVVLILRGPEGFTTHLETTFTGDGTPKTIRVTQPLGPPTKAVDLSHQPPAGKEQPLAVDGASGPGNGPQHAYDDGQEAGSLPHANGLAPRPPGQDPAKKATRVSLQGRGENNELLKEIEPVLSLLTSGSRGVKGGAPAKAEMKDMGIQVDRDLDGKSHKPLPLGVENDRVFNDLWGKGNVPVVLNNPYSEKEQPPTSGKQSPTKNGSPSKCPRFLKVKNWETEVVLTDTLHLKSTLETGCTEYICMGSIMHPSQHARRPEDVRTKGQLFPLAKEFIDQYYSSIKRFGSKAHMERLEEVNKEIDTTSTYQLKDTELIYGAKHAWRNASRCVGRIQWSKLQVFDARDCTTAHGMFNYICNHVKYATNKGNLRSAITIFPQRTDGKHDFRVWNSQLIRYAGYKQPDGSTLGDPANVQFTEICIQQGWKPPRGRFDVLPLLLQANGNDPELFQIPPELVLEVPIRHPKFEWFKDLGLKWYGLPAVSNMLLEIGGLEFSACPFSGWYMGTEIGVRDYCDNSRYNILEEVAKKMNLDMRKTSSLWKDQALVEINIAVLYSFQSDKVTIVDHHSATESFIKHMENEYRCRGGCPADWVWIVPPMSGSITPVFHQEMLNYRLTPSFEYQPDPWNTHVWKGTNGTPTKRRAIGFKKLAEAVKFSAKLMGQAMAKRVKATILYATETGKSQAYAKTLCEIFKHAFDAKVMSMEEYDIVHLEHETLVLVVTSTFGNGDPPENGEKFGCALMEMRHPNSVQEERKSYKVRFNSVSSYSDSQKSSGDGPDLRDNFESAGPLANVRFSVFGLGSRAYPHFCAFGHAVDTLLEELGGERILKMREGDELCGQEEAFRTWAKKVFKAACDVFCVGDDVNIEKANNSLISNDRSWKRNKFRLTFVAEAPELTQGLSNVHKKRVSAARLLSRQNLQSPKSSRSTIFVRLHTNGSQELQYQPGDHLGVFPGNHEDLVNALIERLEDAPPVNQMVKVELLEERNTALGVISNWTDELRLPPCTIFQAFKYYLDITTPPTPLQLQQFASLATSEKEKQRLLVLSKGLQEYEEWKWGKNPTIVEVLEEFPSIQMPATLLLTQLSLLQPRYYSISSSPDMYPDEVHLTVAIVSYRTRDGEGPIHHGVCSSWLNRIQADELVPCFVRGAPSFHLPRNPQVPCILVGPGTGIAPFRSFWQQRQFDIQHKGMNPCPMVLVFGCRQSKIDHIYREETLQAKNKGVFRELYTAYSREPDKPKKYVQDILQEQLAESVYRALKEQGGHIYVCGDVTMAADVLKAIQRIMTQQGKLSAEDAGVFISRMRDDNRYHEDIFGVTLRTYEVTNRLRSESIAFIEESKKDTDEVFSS

Compound | inhibition [1] [%] | pEC50 [2] | pEC50 [3] | Activity [4] [%] | pEC50 [5] | pEC50 [6] | concentration at 6 h [7] [ng/mL]
Cc1ncsc1C(=O)N(Cc1ccnc2c(F)cccc12)c1cccc(Cl)c1 | < 50 | < 4.00 | – | – | – | – | –
Cc1ncsc1C(=O)N(Cc1cc(=O)n(C)c2c(F)cccc12)c1cccc(Cl)c1 | < 50 | < 4.00 | – | – | – | – | –
Cc1ncsc1C(=O)N(Cc1c(F)c(=O)[nH]c2c(F)cccc12)c1cccc(Cl)c1 | – | 7.59 | 4.46 | 29 | 6.89 | < 5.00 | –
Cc1ncsc1C(=O)N(Cc1cc[nH]c(=O)c1)c1cccc(Cl)c1 | < 50 | < 4.00 | – | – | – | – | –
COc1cc(CN(C(=O)c2scnc2C)c2cccc(Cl)c2)c2cccc(F)c2n1 | < 50 | < 4.00 | – | – | – | – | –
Cc1noc(C)c1C(=O)N(Cc1cc(=O)[nH]c2c(F)c(F)ccc12)c1cccc(Cl)c1 | – | 8.52 | 5.92 | 67 | 7.66 | 7.01 | –
Cc1ncsc1C(=O)N(Cc1c[n+]([O-])cc2c(F)cccc12)c1cccc(Cl)c1 | – | 7.06 | – | 20 | 6.18 | – | 39
